{
  "source": "ChEMBL document CHEMBL1212774",
  "about": "“In vitro activity of fosfomycin against blaKPC-containing Klebsiella pneumoniae isolates, including those nonsusceptible to tigecycline and/or colistin” (2010)",
  "type_in_all_cases": "functional",
  "key": {"Klebsiella pneumoniae [1]": {"test_system": "Klebsiella pneumoniae", "assay": "Antimicrobial activity against Klebsiella pneumoniae isolate KpKPC expressing multidrug-resistant blaKPC gene assessed as resistant isolates by Etest", "in_short": "(§1)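 Etest of fosfomycin MICs, with MICs rounded up to the next doubling concentration (e.g., 48 to 64 μg/ml). E. coli ATCC 25922 and P. aeruginosa ATCC 27853 included as controls. Isolates categorised as susceptible or resistant.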"}, "Klebsiella pneumoniae [2]": {"test_system": "Klebsiella pneumoniae", "assay": "Antimicrobial activity against Klebsiella pneumoniae isolate KpKPC expressing multidrug-resistant blaKPC gene assessed as susceptible isolates by disk diffusion method", "in_short": "(§2)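 Fosfomycin disk diffusion with inhibition zone diameters read in mm and interpreted as susceptible, intermediate or resistant. E. coli ATCC 25922 and P. aeruginosa ATCC 27853 run as controls.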"}, "Klebsiella pneumoniae [3]": {"test_system": "Klebsiella pneumoniae", "assay": "Antimicrobial activity against Klebsiella pneumoniae isolate KpKPC expressing multidrug-resistant blaKPC gene assessed as susceptible isolates by Etest", "in_short": "as §1"}, "Klebsiella pneumoniae [4]": {"test_system": "Klebsiella pneumoniae", "assay": "Antimicrobial activity against Klebsiella pneumoniae isolate KpKPC expressing multidrug-resistant blaKPC gene assessed as resistant isolates by disk diffusion method", "in_short": "as §2"}},
  "data": [
    {"smiles": "C[C@@H]1O[C@@H]1P(=O)(O)O", "note": "[FOSFOMYCIN]", "values": [
      {"measurement": "Activity", "setting": "Klebsiella pneumoniae [1]", "value": 14.7, "unit": "%"},
      {"measurement": "Activity", "setting": "Klebsiella pneumoniae [2]", "value": 63.2, "unit": "%"},
      {"measurement": "Activity", "setting": "Klebsiella pneumoniae [3]", "value": 61.8, "unit": "%"},
      {"measurement": "Activity", "setting": "Klebsiella pneumoniae [4]", "value": 2.9, "unit": "%"}
    ]}
  ]
}
